Measurements reported in ChEMBL document CHEMBL1126834, “Chemistry, binding affinities, and behavioral properties of a new class of "antineophobic" mitochondrial DBI receptor complex (mDRC) ligands” (J Med Chem, 1993).

Columns and labels:
[1] = Inhibitory activity by measuring its ability to displace [3H]glycine from glycine receptor in rat brain; format: tissue-based
[2] = Inhibitory activity at GABA B receptor, measured by the ability to displace [3H]baclofen from GABA B receptor in rat brain; format: tissue-based
[3] = target: Serotonin 2 (5-HT2) receptor (Rattus norvegicus); assay: Inhibitory activity by measuring its ability to displace [3H]ketanserin from serotonin receptor in rat brain
[4] = target: Glutamate NMDA receptor; assay: Inhibitory activity by measuring its ability to displace [3H]-MK-801 from glutamate(NMDA) receptor in rat brain; format: tissue-based
[5] = target: GABA-A receptor; anion channel; assay: Inhibitory activity at GABA A receptor, measured by the ability to displace [35S]TBPS from GABA A receptor in rat brain; format: tissue-based
[6] = target: GABA-A receptor; anion channel; assay: Inhibitory activity at GABA A receptor, measured by the ability to displace [3H]zolpidem from GABA A receptor in rat brain; format: tissue-based
[7] = target: Sigma receptor (Rattus norvegicus); assay: Tested for inhibitory activity by measuring its ability to displace [3H]3-PPP from sigma receptor in rat brain
[8] = target: Translocator protein (Rattus norvegicus, UniProt P16257); assay: Binding affinity against mitochondrial DBI complex (peripheral benzodiazepine receptor) using primary cultures of glial cells
Chain of Translocator protein (P16257 whole entry, looked up): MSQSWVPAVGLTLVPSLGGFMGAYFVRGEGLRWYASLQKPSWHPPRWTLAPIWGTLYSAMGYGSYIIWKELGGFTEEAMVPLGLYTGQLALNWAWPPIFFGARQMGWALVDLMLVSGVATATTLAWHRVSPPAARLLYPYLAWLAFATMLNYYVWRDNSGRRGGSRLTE
How it was run: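 Glia from cerebella of 8-day-old Sprague–Dawley rat pups, trypsin-dissociated and grown 14 days (~95% astroglia). Cells lysed in 50 mM Hepes pH 7.4, 4 μg protein per tube. Incubated with [3H]4'-chlorodiazepam and competitor for 90 min at 4 °C, then filtered. Nonspecific binding defined with 10 μM 4'-chlorodiazepam. Triplicate competition curves; IC50 by nonlinear regression, converted to Ki (Bylund–Yamamura).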

[9] = target: Adrenergic receptor alpha; assay: Inhibitory activity by measuring its ability to displace [3H]WB-4101 from alpha-adrenergic receptor in rat brain; format: tissue-based
[10] = Tested for inhibitory activity by measuring its ability to displace [3H]AMPA from glutamate (non-NMDA) receptor in rat brain; format: tissue-based
[11] = tested on: Rattus norvegicus; assay: Tested for antineophobic activity using the elevated plus maze test administered at 51 umol/kg perorally in rats; format: functional
[12] = target: Adrenergic receptor beta (Rattus norvegicus, UniProt P18090+P10608+P26255); assay: Inhibitory activity by measuring its ability to displace [125I]pindolol from beta-adrenergic receptor in rat brain; format: tissue-based
[13] = target: GABA-A receptor; anion channel; assay: Inhibitory activity at GABA A receptor, measured by the ability to displace [3H]GABA from GABA A receptor in rat brain; format: tissue-based
[14] = target: Cannabinoid receptor 1 (Rattus norvegicus, UniProt P20272); assay: Inhibitory activity, measured by displacement [3H]CP-55940 from cannabinoid receptor (CB1) in rat brain; format: tissue-based
Chain of Cannabinoid receptor 1 (P20272 whole entry): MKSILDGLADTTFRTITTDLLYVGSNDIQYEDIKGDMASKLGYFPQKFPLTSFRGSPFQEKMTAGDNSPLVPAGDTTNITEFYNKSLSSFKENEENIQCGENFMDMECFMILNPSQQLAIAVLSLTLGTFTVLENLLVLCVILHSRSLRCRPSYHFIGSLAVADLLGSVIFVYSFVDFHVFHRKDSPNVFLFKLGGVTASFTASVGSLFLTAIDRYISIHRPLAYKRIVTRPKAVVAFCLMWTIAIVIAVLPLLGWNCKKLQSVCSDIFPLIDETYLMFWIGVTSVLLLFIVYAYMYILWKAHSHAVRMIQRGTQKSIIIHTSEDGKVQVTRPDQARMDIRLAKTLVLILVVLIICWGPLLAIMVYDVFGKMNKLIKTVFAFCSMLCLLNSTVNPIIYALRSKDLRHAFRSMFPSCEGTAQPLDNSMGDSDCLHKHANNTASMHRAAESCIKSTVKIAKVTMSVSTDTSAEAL

[15] = Inhibitory activity by measuring its ability to displace [3H]spiperone from dopamine or serotonin 5-HT-1 receptors in rat brain; format: tissue-based
[16] = target: Opioid receptor (Rattus norvegicus, UniProt P33533+P34975+P33535); assay: Inhibition of [3H]naxolone binding to opiate receptors in rat brain; format: tissue-based
[17] = target: GABA-A receptor; anion channel; assay: Inhibitory activity at GABA A receptor, measured by the ability to displace [3H]flumazenil from GABA A receptor in rat brain; format: tissue-based
[18] = target: T1, Gastrin/cholecystokinin type B receptor (Rattus norvegicus, UniProt P30553); assay: Inhibitory activity by measuring its ability to displace [3H]L-365260 from cholecystokinin receptor in rat brain; format: tissue-based
T1 sequence (P30553 whole entry): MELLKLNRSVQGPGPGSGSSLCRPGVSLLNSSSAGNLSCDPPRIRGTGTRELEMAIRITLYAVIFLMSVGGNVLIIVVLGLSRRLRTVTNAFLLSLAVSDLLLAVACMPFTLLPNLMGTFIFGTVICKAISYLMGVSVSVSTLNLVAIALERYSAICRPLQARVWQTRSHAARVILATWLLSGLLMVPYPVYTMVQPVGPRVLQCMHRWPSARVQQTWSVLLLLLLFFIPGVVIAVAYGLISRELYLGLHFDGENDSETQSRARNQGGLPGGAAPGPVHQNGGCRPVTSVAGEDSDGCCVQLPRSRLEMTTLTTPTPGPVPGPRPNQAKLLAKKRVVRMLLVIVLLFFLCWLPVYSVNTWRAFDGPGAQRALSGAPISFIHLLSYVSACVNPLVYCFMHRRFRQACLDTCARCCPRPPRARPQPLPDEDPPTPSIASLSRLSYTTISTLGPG

[19] = target: Adrenergic receptor alpha; assay: Inhibitory activity by measuring its ability to displace [3H]clonidine from alpha-adrenergic receptor in rat brain; format: tissue-based
[20] = tested on: Rattus norvegicus; assay: Tested for antineophobic activity using the elevated plus maze test administered at 53 umol/kg perorally in rats; format: functional
[21] = target: Adrenergic receptor alpha; assay: Displacement of [3H]clonidine from alpha-adrenergic receptor in rat brain; format: tissue-based
[22] = tested on: Rattus norvegicus; assay: Tested for antineophobic activity using the elevated plus maze test administered at 59 umol/kg perorally in rats; format: functional
[23] = tested on: Rattus norvegicus; assay: Tested for antineophobic activity using the elevated plus maze test administered at 58 umol/kg perorally in rats; format: functional
[24] = tested on: Rattus norvegicus; assay: Tested for antineophobic activity using the elevated plus maze test administered at 55 umol/kg perorally in rats; format: functional

| Compound | IC50 [1] [µM] | IC50 [2] [µM] | IC50 [3] [µM] | IC50 [4] [µM] | IC50 [5] [µM] | IC50 [6] [µM] | IC50 [7] [µM] | Ki [8] [µM] | IC50 [9] [µM] | IC50 [10] [µM] | IC50 [12] [µM] | IC50 [13] [µM] | IC50 [14] [µM] | IC50 [15] [µM] | IC50 [16] [µM] | IC50 [17] [µM] | IC50 [18] [µM] | IC50 [19] [µM] | IC50 [21] [µM] | No. of entries [23] | also measured |
| --- | --- | --- | --- | --- | --- | --- | --- | --- | --- | --- | --- | --- | --- | --- | --- | --- | --- | --- | --- | --- | --- |
| CCCCCCN(CCCCCC)C(=O)Cc1c(-c2ccc(Cl)cc2)[nH]c2ccc(Cl)cc12 | > 1 | > 1 | > 1 | > 1 | > 1 | > 1 | > 1 | 0.0036 | > 1 | > 1 | > 1 | > 1 | > 1 | > 1 | > 1 | > 1 | > 1 | > 1 | – | – | No. of entries [11]: 2.3; Time [11]: 5.3% |
| CCCCCCN(CCCCCC)C(=O)Cc1c(-c2ccc(F)cc2)[nH]c2ccc(Cl)cc12 | > 1 | > 1 | > 1 | > 1 | > 1 | > 1 | > 1 | 0.0023 | > 1 | > 1 | > 1 | > 1 | > 1 | > 1 | > 1 | > 1 | > 1 | – | > 1 | – | No. of entries [20]: 0.4; Time [20]: 0.4% |
| CCCCCCN(CCCCCC)CCc1c(-c2ccc(F)cc2)[nH]c2ccccc12 | > 1 | > 1 | – | > 1 | > 1 | > 1 | – | 0.2 | > 1 | > 1 | > 1 | > 1 | > 1 | > 1 | – | > 1 | > 1 | – | > 1 | – | No. of entries [22]: 2; Time [22]: 4.1% |
| CCCN(CCC)C(=O)Cc1cn(Cc2ccc(Br)cc2)c2ccccc12 | > 1 | > 1 | – | > 1 | > 1 | > 1 | – | 0.2 | > 1 | > 1 | > 1 | > 1 | > 1 | > 1 | – | > 1 | > 1 | > 1 | – | 0.6 | Time [23]: 1% |
| CCCCCCN(CCCCCC)C(=O)Cc1c2n(c3ccccc13)Cc1ccccc1-2 | > 1 | > 1 | – | > 1 | > 1 | > 1 | – | 0.0077 | > 1 | > 1 | > 1 | > 1 | > 1 | > 1 | – | > 1 | > 1 | – | > 1 | 2 | Time [23]: 6.4% |
| CCCCCCN(CCCCCC)C(=O)Cc1c(-c2ccccc2)[nH]c2ccc(Cl)cc12 | > 1 | > 1 | – | > 1 | > 1 | > 1 | – | 0.0041 | > 1 | > 1 | > 1 | > 1 | > 1 | > 1 | – | > 1 | > 1 | > 1 | – | – | No. of entries [24]: 2.3; Time [24]: 4.3% |
